{"data": "Results from different studies", "cell line": "SK-MEL-2", "effect on": "cell growth or viability", "note": "Compare with care: the assays were run in different laboratories."}
{"Compound": "COc1cccc(Oc2ccccc2NC(=O)CNC(=O)c2cccc3ccccc23)c1", "test": "SRB", "conditions": "48 h", "quantity": "GI50", "result": "0.182 µM"}
{"Compound": "O=C(c1c(F)ccc(NS(=O)(=O)N2CC[C@@H](F)C2)c1F)c1c[nH]c2ncc(-c3cnc(C4CC4)nc3)cc12", "test": "ATP luminescence", "conditions": "72 h", "quantity": "IC50", "result": "> 20 µM"}
{"Compound": "COc1ccc(-c2ccc(-c3ccc(C(=N)N)nc3)s2)cc1", "test": "SRB", "quantity": "GI50", "result": "2.05 µM"}
{"Compound": "O=C1NC(=NCc2cccs2)S/C1=C\\c1ccc2ncccc2c1", "quantity": "IC50", "result": "> 10 µM"}
{"Compound": "COc1ccc(C(=O)/C=C/c2ccc(Cl)c(Cl)c2)cc1S(N)(=O)=O", "test": "SRB", "conditions": "48 h", "quantity": "GI50", "result": "5.6 µM"}
{"Compound": "O=C1NCCc2[nH]c(-c3ccncc3)cc21", "quantity": "IC50", "result": "> 10 µM"}
{"Compound": "COc1ccc(C(=O)/C=C/c2ccccc2Br)cc1S(N)(=O)=O", "test": "SRB", "conditions": "48 h", "quantity": "GI50", "result": "14.5 µM"}
{"Compound": "COc1ccc(-c2ccc(-c3ccc(C(=N)N)nc3)s2)cc1Cl", "test": "SRB", "quantity": "GI50", "result": "2.15 µM"}
